Results from article PMC9933479 (ACS Omega, 2023).

Assays:
Experiment in all cases: MTT assay, cytotoxicity/growth inhibition
A549 (lung carcinoma) = format: cell-based, human; conditions: for inhibition at 20 µM: A549, 48 h, read-out: Cytotoxic Activity (% Growth Inhibition), A549, 20 μM concentration, MTT, 48 h; for Cytotoxic Activity (% Growth Inhibition): A549, 20 μM concentration, MTT, 48 h, 20 µM
How it was run: (§1)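 Cells were grown in RPMI (A549, HCT-116, PC-3) or DMEM (MCF-7) with 10% FBS at 37 °C and 5% CO2. Seeding per well was […] and PC-3 8 × 10^4 cells. […] MTT 250 μg/mL, 4 h; DMSO; A570; triplicate; mean ± SE.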

[1] = tested on: PC-3 (prostate carcinoma); format: cell-based; conditions: Homo sapiens; for inhibition at 20 µM: 48 h, read-out: Cytotoxic Activity (% Growth Inhibition)
How it was run: as §1

MCF-7 (breast carcinoma) = format: cell-based; conditions: Homo sapiens; for inhibition at 20 µM: MCF7, 48 h, read-out: Cytotoxic Activity (% Growth Inhibition)
How it was run: as §1

[2] = tested on: HCT-116 (colon carcinoma); format: cell-based; conditions: Homo sapiens; for inhibition at 20 µM: HCT-116, 48 h, read-out: Cytotoxic Activity (% Growth Inhibition)
How it was run: as §1

SMILES | potency relative to andrographolide (times / fold more potent) (A549 (lung carcinoma); A549, ratio of IC50 values) | IC50 (A549 (lung carcinoma); Homo sapiens, A549) [µM] | inhibition at 20 µM (A549 (lung carcinoma); Homo sapiens) [%] | IC50 [1] [µM] | inhibition at 20 µM [1] [%] | IC50 (MCF-7 (breast carcinoma); MCF7) [µM] | inhibition at 20 µM (MCF-7 (breast carcinoma)) [%] | IC50 ([2]; HCT-116) [µM] | inhibition at 20 µM [2] [%] | Cytotoxic Activity (% Growth Inhibition) (A549 (lung carcinoma)) [%]
COc1cc(CC(=O)OCC2=CCC3[C@]4(C)COC(c5ccccc5)O[C@@H]4CC[C@@]3(C)[C@@H]2/C=C/C2=CCOC2=O)cc(OC)c1OC (stereo partly drawn) [Compound 8u, ((4aR,6aR,7S,10bR)-6a,10b-Dimethyl-7-((E)-2-(2-oxo-2,5-dihydrofuran-3-yl)vinyl)-3-phenyl-4a,5,6,6a,7,10,10a,10b-octahydro-1H-naphtho[2,1-d][1,3]dioxin-8-yl)methyl 2-(3,4,5-Trimethoxyphenyl)acetate] | about 4 | 5.4 | 72 ± 0.54 | 9 | 70.9 ± 0.41 | > 20 | 43 ± 0.28 | > 20 | 10.9 ± 0.99 | 
COc1cccc(C(=O)OCC2=CCC3[C@]4(C)COC(c5ccccc5)O[C@@H]4CC[C@@]3(C)[C@@H]2/C=C/C2=CCOC2=O)c1 (stereo partly drawn) [Compound 8b, ((4aR,6aR,7S,10bR)-6a,10b-Dimethyl-7-((E)-2-(2-oxo-2,5-dihydrofuran-3-yl)vinyl)-3-phenyl-4a,5,6,6a,7,10,10a,10b-octahydro-1H-naphtho[2,1-d][1,3]dioxin-8-yl)methyl 3-Methoxybenzoate] |  |  | < 52 |  | 0 |  | 6.04 ± 0.12 |  | 11.72 ± 0.11 | 48.88 ± 0.17
CCCCCCCCCC(=O)OCC1=CCC2[C@]3(C)COC(c4ccccc4)O[C@@H]3CC[C@@]2(C)[C@@H]1/C=C/C1=CCOC1=O (stereo partly drawn) [Compound 8x, ((4aR,6aR,7S,10bR)-6a,10b-Dimethyl-7-((E)-2-(2-oxo-2,5-dihydrofuran-3-yl)vinyl)-3-phenyl-4a,5,6,6a,7,10,10a,10b-octahydro-1H-naphtho[2,1-d][1,3]dioxin-8-yl)methyl Decanoate] |  |  | 49.7 ± 0.79 |  | 39 ± 0.24 |  | 45 ± 0.98 |  | 50.1 ± 0.4 | 
Cc1ccc(CC(=O)OCC2=CCC3[C@](C)(CO)[C@H](O)CC[C@@]3(C)[C@@H]2/C=C/C2=CCOC2=O)cc1 (stereo partly drawn) [Compound 9t, ((1S,5R,6R,8aR)-6-Hydroxy-5-(hydroxymethyl)-5,8a-dimethyl-1-((E)-2-(2-oxo-2,5-dihydrofuran-3-yl)vinyl)-1,4,4a,5,6,7,8,8a-octahydronaphthalen-2-yl)methyl 2-(p-Tolyl)acetate] |  |  | 49.7 ± 0.92 |  | 52 ± 0.85 |  | 5.2 ± 0.5 |  | 13.9 ± 0.64 | 
CCCCCCCC(=O)OCC1=CCC2[C@](C)(CO)[C@H](O)CC[C@@]2(C)[C@@H]1/C=C/C1=CCOC1=O (stereo partly drawn) [Compound 9w, ((1S,5R,6R,8aR)-6-Hydroxy-5-(hydroxymethyl)-5,8a-dimethyl-1-((E)-2-(2-oxo-2,5-dihydrofuran-3-yl)vinyl)-1,4,4a,5,6,7,8,8a-octahydronaphthalen-2-yl)methyl Octanoate] |  |  | 16.8 ± 0.93 |  | 67 ± 0.75 |  | 25 ± 0.36 |  | 23.9 ± 0.58 | 
COc1cc(OC)cc(C(=O)OCC2=CCC3[C@]4(C)COC(c5ccccc5)O[C@@H]4CC[C@@]3(C)[C@@H]2/C=C/C2=CCOC2=O)c1 (stereo partly drawn) [Compound 8j, ((4aR,6aR,7S,10bR)-6a,10b-Dimethyl-7-((E)-2-(2-oxo-2,5-dihydrofuran-3-yl)vinyl)-3-phenyl-4a,5,6,6a,7,10,10a,10b-octahydro-1H-naphtho[2,1-d][1,3]dioxin-8-yl)methyl 3,5-Dimethoxybenzoate] |  |  | < 52 |  | 55.8 ± 0.49 |  | 48 ± 0.91 |  | 47.2 ± 0.75 | 51 ± 0.48
C[C@@]12COC(c3ccccc3)O[C@@H]1CC[C@]1(C)C2CC=C(COC(=O)c2cccc(C(F)(F)F)c2)[C@H]1/C=C/C1=CCOC1=O (stereo partly drawn) [Compound 8h, ((4aR,6aR,7S,10bR)-6a,10b-Dimethyl-7-((E)-2-(2-oxo-2,5-dihydrofuran-3-yl)vinyl)-3-phenyl-4a,5,6,6a,7,10,10a,10b-octahydro-1H-naphtho[2,1-d][1,3]dioxin-8-yl)methyl 3-(Trifluoromethyl)benzoate] |  |  | 69 |  | 54 ± 0.62 |  | 0 |  | 4.8 ± 0.02 | 69.48 ± 0.42
